Results as given in publication PMC9399017 (European Journal of Drug Metabolism and Pharmacokinetics, 2022).
Values joined by “and” are separate entries in the source; they are usually repeats but may differ in a detail not shown here. Equal entries are not always repeated.

Legend:
[1] = test system: major CYP isoenzymes, including CYP3A4; settings: in vitro; cited from earlier work
[2] = test system: CYP3A; settings: humans; cited from earlier work
[3] = Population pharmacokinetic; assay type: in vivo, human (patients with advanced cancers); settings: for Duration of constant (zero-order) release into depot, D1, capsule, Estimate (% RSE): hard gelatin capsule
Procedure, shortened: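 Patients took immediate-release capsules or film-coated tablets orally. Sampling was intensive in cycle 1 and sparse for up to 5 cycles. Lithium-heparin blood was processed to plasma within about 30 min, protein-precipitated, and measured by validated LC-MS/MS (2.00‒500 ng/mL; LLOQ 2.00 ng/mL). FOCE-I mixed-effects fits tested 1–3-compartment models with fixed allometric weight exponents and per-cycle interoccasion variability. Percentiles came from bootstrap.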

[4] = between-subject variability, NONMEM estimate
[5] = between-subject variability, bootstrap
[6] = final PopPK model, NONMEM estimate

## C[C@]12CC[C@@H]3c4ccc(O)cc4C[C@@H](CCCCCCCCC[S+]([O-])CCCC(F)(F)C(F)(F)F)[C@H]3[C@@H]1CC[C@@H]2O (stereo partly drawn) [Fulvestrant, fulvestrant]
[1]
  Inhibition of major CYP isoenzymes: did not significantly inhibit
[2]
  Change in exposure to a CYP3A substrate (midazolam): nor did it change the exposure

## CNC(=O)c1cccc2cc(Oc3ccnc4cc(OCC5(N)CC5)c(OC)cc34)ccc12 [lucitanib]
[3]; 5 to 30 mg lucitanib, visual inspection
  Dose proportionality (post hoc ETA versus dose): consistent with dose proportionality
[3]; 17 of 403 patients with concomitant fulvestrant
  Effect of co-administration of fulvestrant on lucitanib pharmacokinetics: no effect
[3]; NONMEM estimate
  Residual error (proportional), Estimate (% RSE): 33.6% (2.30%)
[3]; [4]
  CL/F BSV (log-proportional), Estimate (% RSE): 47.8% (5.69%)
  D1 BSV (log-proportional), Estimate (% RSE): 60.1% (18.6%)
  Vc/F BSV (log-proportional), Estimate (% RSE): 58.6% (6.97%)
  Vp/F BSV (log-proportional), Estimate (% RSE): 76.7% (9.10%)
[3]; [5]
  CL/F BSV (log-proportional), Bootstrap median (2.5th, 97.5th percentile): 47.5% (42.8%, 53.2%)
  D1 BSV (log-proportional), Bootstrap median (2.5th, 97.5th percentile): 58.7% (41.3%, 75.8%)
  Vc/F BSV (log-proportional), Bootstrap median (2.5th, 97.5th percentile): 58.9% (51.3%, 67.5%)
  Vp/F BSV (log-proportional), Bootstrap median (2.5th, 97.5th percentile): 75.2% (60.0%, 88.8%)
[3]; bootstrap
  Residual error (proportional), Bootstrap median (2.5th, 97.5th percentile): 33.5% (32.0%, 34.8%)
[3]; capsule, nonparametric bootstrap
  Duration of constant release into depot for capsule, D1, Bootstrap median (2.5th, 97.5th percentile): 0.812 (0.629, 0.956) h
[3]; concomitant PPI
  Effect of concomitant proton pump inhibitors on lucitanib absorption: no clinically significant effect
[3]; concomitant proton pump inhibitor, n = 152, not significant
  Ratio of F with concomitant PPI/without PPI, 95% CI: 0.83–1.08
[3]; concomitant proton pump inhibitor, not clinically significant
  Reduction in F with concomitant PPI (estimated effect size): 6.5%
[3]; correlation of random effects, NONMEM estimate
  CL/F and Vc/F correlation, Estimate (% RSE): 0.596 (6.30%)
[3]; correlation of random effects, bootstrap
  CL/F and Vc/F correlation, Bootstrap median (2.5th, 97.5th percentile): 0.595 (0.469, 0.721)
[3]; film-coated tablet, final PopPK model
  Duration of zero-order release, D1, tablet: 0.243 h
[3]; [6]
  Apparent central volume, Vc/F, Estimate (% RSE): 63.8 (5.08%) L/70 kg
  Apparent distribution clearance, Q/F, Estimate (% RSE): 6.23 (8.41%) L/h/70 kg
  Apparent peripheral volume, Vp/F, Estimate (% RSE): 69.1 (6.81%) L/70 kg
  Effect of formulation on D1 (tablet to capsule ratio), Estimate (% RSE): 0.299 (19.4%)
  First-order absorption rate constant, Ka, Estimate (% RSE): 4.86 1/h and 4.86 (12.6%) 1/h
[3]; final PopPK model, NONMEM estimate, oral 5-30 mg QD, 403 patients
  Apparent clearance, CL/F, Estimate (% RSE): 1.90 (2.75%) L/h/70 kg
[3]; final PopPK model
  Duration of constant (zero-order) release into depot, D1, capsule, Estimate (% RSE): 0.814 (22.2%) h
[3]; final PopPK model, listed as Lucitanib
  Duration of constant (zero-order) release into depot, D1, capsule, Estimate (% RSE): 0.814 h
[3]; human, plasma, oral
  half-life: 8.58 min
[3]; nonparametric bootstrap
  Apparent central volume, Vc/F, Bootstrap median (2.5th, 97.5th percentile): 63.4 (57.3, 70.6) L/70 kg
  Apparent distribution clearance, Q/F, Bootstrap median (2.5th, 97.5th percentile): 6.30 (5.29, 7.72) L/h/70 kg
  Apparent peripheral volume, Vp/F, Bootstrap median (2.5th, 97.5th percentile): 68.9 (61.0, 79.1) L/70 kg
  Effect of formulation on D1 (tablet to capsule ratio), Bootstrap median (2.5th, 97.5th percentile): 0.343 (0.178, 0.630)
  First-order absorption rate constant, Ka, Bootstrap median (2.5th, 97.5th percentile): 4.77 (2.94, 8.21) 1/h
[3]; nonparametric bootstrap, 1000 replicates
  Apparent clearance, CL/F, Bootstrap median (2.5th, 97.5th percentile): 1.90 (1.80, 2.00) L/h/70 kg
[3]; present dataset
  Variance in Vc/F explained by body weight: 11%
[3]; tablet and capsule
  D1 values, both immediate-release formulations: < 1 h
[3]; tablet vs capsule
  D1 shorter for tablets versus capsules: 70%
